Compound activity as filed in PubChem BioAssay.
Only some compounds are listed: those with a hit (about 3.5% of all), similar ones and a draw of the others.
MrgX1 antagonist – blocks BAM8-22 activation of human MrgX1 receptor; Q96LB2; MRGX1-HEK293 calcium flux, Fluo-4, BAM8-22 antagonism; active compounds read low; B-score at 10 µM; actives 1.3% (n = 310,000); AID 588676;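 active = calcium-response B-score plate-corrected more than 3 library SD below zero, starting fluorescence within 5 deviations, no agonist response on first addition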;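 note: peak minus trough fluorescence over baseline after final BAM8-22 challenge near maximal dose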
Target sequence (Q96LB2 whole entry, looked up): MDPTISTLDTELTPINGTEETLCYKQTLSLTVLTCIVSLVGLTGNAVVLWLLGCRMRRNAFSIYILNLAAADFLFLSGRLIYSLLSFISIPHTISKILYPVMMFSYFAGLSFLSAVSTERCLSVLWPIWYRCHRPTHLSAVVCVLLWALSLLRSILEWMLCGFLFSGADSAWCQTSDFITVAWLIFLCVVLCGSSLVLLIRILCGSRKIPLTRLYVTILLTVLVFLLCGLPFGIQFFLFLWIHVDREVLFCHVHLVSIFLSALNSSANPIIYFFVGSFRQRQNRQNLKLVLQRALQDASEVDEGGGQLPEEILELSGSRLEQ
MrgX1 ag – agonists of human MrgX1 receptor. actives 0.44% (n = 310,000). B-score at 10 µM. Q96LB2. MrgX1-HEK293 cells, Fluo-4 calcium fluorescence, agonist mode; active compounds read high;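 active = calcium response B-score plate-corrected fluorescence ratio at least 3 library SD, with starting fluorescence B-score inside 5 SD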
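Test system: HEK293 cells stably expressing human MrgX1 receptor; amount: 15,000 cells per well; doses: compound delivered in addition one of three; times: overnight plating before 1 h dye loading; detection: Fluo-4 NW calcium-flux fluorescence, kinetic read; read-out basis: B-scored fluorescence response ratio; controls: positive and negative controls per plate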
RGS4 block – inhibitors of human RGS4 | P49798 | HEK293 M3R/RGS4 inducible, Fluo-4 calcium flux; active compounds read high; triggered by carbachol at its EC20 | B-score at 10 µM | actives 0.45% (n = 310,000);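 active = B-score, a plate-corrected calcium signal, over three deviations above library mean, with baseline fluorescence within five deviations of library mean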;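 note: RGS4 expression induced by doxycycline in cells with stable M3 receptor; B-score is computed from the integrated fluorescence ratio over baseline after carbachol; higher B-score means a larger calcium signal and so more RGS4 inhibition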
Target sequence (P49798 whole entry, looked up): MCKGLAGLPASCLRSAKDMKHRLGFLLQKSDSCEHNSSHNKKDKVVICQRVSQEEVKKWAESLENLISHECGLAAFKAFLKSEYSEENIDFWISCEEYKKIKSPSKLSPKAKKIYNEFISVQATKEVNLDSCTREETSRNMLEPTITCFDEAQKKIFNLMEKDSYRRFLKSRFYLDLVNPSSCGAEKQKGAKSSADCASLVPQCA
MrgX1 allo act – human MrgX1 positive allosteric modulation, primary screen; Q96LB2; MrgX1-HEK293, Fluo-4 calcium flux, FDSS; active compounds read high; B-score at 10 µM; actives 0.63% (n = 310,000); AID 588675;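 active = plate-corrected calcium response at least 3 library SD above typical, normal starting fluorescence, not activating the receptor alone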;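 note: compound read alongside a low EC10 to EC30 dose of BAM8-22 agonist; peak minus trough fluorescence over baseline measured at the second addition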
RGS4 act – potentiators or activators of RGS4 | HEK293 M3R/inducible RGS4, carbachol calcium flux Fluo4; active compounds read low | B-score at 10 µM | actives 0.92% (n = 310,000) | AID 463111;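 active = B-score of the integrated calcium signal more than 4 SD below the library mean, with starting fluorescence not abnormally high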;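 note: negative B-score means reduced calcium response which marks RGS4 activation or potentiation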
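test system = M3R-expressing HEK293 line, RGS4 induced by doxycycline | probe or stimulus = carbachol at ECmax as muscarinic agonist stimulus | timing = dye loading 30 min 37 °C, buffer rest 30 min RT | signal = calcium dye Fluo4 fluorescence | evaluation = B score from integrated fluorescence ratio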
MrgX1 ant reconf – human MrgX1 receptor antagonism, re-confirmation screen; actives 19% (n = 2,300); shares compounds with MrgX1 antagonist; remaining BAM8-22 calcium response % of control (active compounds read low), % at 10 µM; MrgX1-HEK293, BAM8-22 calcium flux, Fluo-4; active compounds read low;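 active = remaining agonist calcium response no higher than 100% minus 3 SD of agonist-only control wells, with starting fluorescence near control levels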;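 note: agonist BAM8-22 given at a near maximal EC90 to ECmax level; peak minus minimum fluorescence divided by baseline after agonist addition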
HEK293 Ca flux – activity in parental HEK293 cells lacking MrgX1; shares compounds with MrgX1 antagonist; Fluo-4 calcium fluorescence, FDSS; fluorescence ratio F(max-min)/F0 at 10 µM; actives 2% (n = 4,000); AID 624111;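 active = duplicate-averaged calcium fluorescence ratio at least three times the standard deviation of buffer wells, a nonspecific response in parental cells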
HEK293 Ca counter – counter-screen for MrgX1 allosteric activators: effect in parental HEK293 cells. AID 624114. shares compounds with MrgX1 antagonist. actives 0.4% (n = 4,000). parental HEK293 calcium flux, Fluo-4 fluorescence ratio; active compounds read high. fluorescence ratio F(max-min)/F0 at 10 µM;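 active = calcium fluorescence ratio, averaged over duplicates, at least 3 SD of the buffer-well ratio, meaning a nonspecific response in receptor-free cells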;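 note: untransfected parental HEK293 lacking MrgX1 used as counterscreen for MrgX1 allosteric activators; fluorescence change taken during the second addition on a kinetic imager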
HEK293 Ca cntr2 – MrgX1 activator counter-screen hit in parental HEK293 cells; shares compounds with MrgX1 antagonist; Fluo-4 calcium fluorescence (FDSS); active compounds read high; fluorescence ratio F(max-min)/F0 at 10 µM; actives 8.7% (n = 4,000);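 active = calcium fluorescence ratio at least three times the spread of buffer wells, meaning a non-specific response in parental cells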
* marks the source's active call; other numbers are inactive results; ! = a repeat was not active.

How did COc1ccc(Cl)cc1NC(=O)CN(C)C(=O)Cc1ccsc1 do in these assays?
MrgX1 antagonist: -6.79*; MrgX1 ag: inactive; RGS4 block: inactive; MrgX1 allo act: inactive; RGS4 act: inactive; MrgX1 ant reconf: inactive; HEK293 Ca flux: inactive; HEK293 Ca counter: inactive; HEK293 Ca cntr2: inactive

What do the screens show for `CCn1c(CC(=O)Nc2ccc(F)cc2)nnc1SCC(=O)Nc1nncs1`?
MrgX1 antagonist: inactive; MrgX1 ag: inactive; RGS4 block: inactive; MrgX1 allo act: inactive; RGS4 act: inactive

What do the screens show for `Cn1ccs/c1=N\S(=O)(=O)c1ccc(F)cc1`?
MrgX1 antagonist: -5.01*; MrgX1 ag: inactive; RGS4 block: inactive; MrgX1 allo act: inactive; RGS4 act: inactive; MrgX1 ant reconf: inactive; HEK293 Ca flux: inactive; HEK293 Ca counter: inactive; HEK293 Ca cntr2: inactive

Results for O=C(CCl)Nc1cc(-c2ccccc2)nn1-c1ccccc1 ?
MrgX1 antagonist: -5.26*; MrgX1 ag: inactive; RGS4 block: inactive; MrgX1 allo act: inactive; RGS4 act: inactive; MrgX1 ant reconf: inactive; HEK293 Ca flux: inactive; HEK293 Ca counter: inactive; HEK293 Ca cntr2: 57.3*

What do the screens show for `CCOc1ccc(NC(=O)CN2CCN(S(=O)(=O)c3ccc(Cl)cc3)CC2)cc1`?
MrgX1 antagonist: -4.52*; MrgX1 ag: inactive; RGS4 block: inactive; MrgX1 allo act: inactive; RGS4 act: inactive; MrgX1 ant reconf: inactive; HEK293 Ca flux: inactive; HEK293 Ca counter: inactive; HEK293 Ca cntr2: inactive

How did COC(=O)c1cccnc1NC(=S)NC1CCCCC1 do in these assays?
MrgX1 antagonist: -4.8*; MrgX1 ag: inactive; RGS4 block: inactive; MrgX1 allo act: inactive; RGS4 act: inactive; MrgX1 ant reconf: inactive; HEK293 Ca flux: inactive; HEK293 Ca counter: inactive; HEK293 Ca cntr2: inactive

What do the screens show for `O=C(Nc1cccnc1)Nc1ccc(F)c(Cl)c1`?
MrgX1 antagonist: -5.21*; MrgX1 ag: inactive; RGS4 block: inactive; MrgX1 allo act: inactive; RGS4 act: inactive; MrgX1 ant reconf: 69.0%*; HEK293 Ca flux: inactive; HEK293 Ca counter: inactive; HEK293 Ca cntr2: inactive

How did COc1ccccc1NC(=O)c1nn(C)cc1Br do in these assays?
MrgX1 antagonist: -7.55*; MrgX1 ag: inactive; MrgX1 allo act: inactive; MrgX1 ant reconf: inactive; HEK293 Ca flux: inactive; HEK293 Ca counter: inactive; HEK293 Ca cntr2: inactive

Results for COc1cccc(CNC(=O)CCC2CCCN(C(=O)c3ccc(C)nc3)C2)c1 (centres undefined) ?
MrgX1 antagonist: inactive; MrgX1 ag: inactive; RGS4 block: inactive; MrgX1 allo act: inactive; RGS4 act: inactive

What do the screens show for `Cc1ccc(C)c(NC(=O)C(c2ccccc2)N2CCOCC2)c1` (centres undefined)?
MrgX1 antagonist: inactive; MrgX1 ag: inactive; RGS4 block: inactive; MrgX1 allo act: inactive; RGS4 act: inactive

What do the screens show for `CCOC(=O)/C(=C/C1=CC(=C/N(C)C)/C(=O)O1)C(C)=O`?
MrgX1 antagonist: inactive; MrgX1 ag: inactive; RGS4 block: inactive; MrgX1 allo act: inactive; RGS4 act: inactive

How did COC(OC)c1ccc(C#N)c(=O)[nH]1 do in these assays?
MrgX1 antagonist: -6.23*; MrgX1 ag: inactive; RGS4 block: inactive; MrgX1 allo act: inactive; RGS4 act: inactive; MrgX1 ant reconf: 83.2%*; HEK293 Ca flux: inactive; HEK293 Ca counter: inactive; HEK293 Ca cntr2: inactive

How did COc1cccc(CN2CCN(Cc3cccn3-c3cccnc3)CC2CCO)c1 (centres undefined) do in these assays?
MrgX1 antagonist: inactive; MrgX1 ag: inactive; RGS4 block: inactive; MrgX1 allo act: inactive; RGS4 act: inactive

What do the screens show for `Cc1ccc2[nH]c(C(=O)N3CCN(c4cccc(Cl)c4)CC3)cc2c1`?
MrgX1 antagonist: inactive; MrgX1 ag: inactive; RGS4 block: inactive; MrgX1 allo act: inactive; RGS4 act: inactive

Results for CC(C)NC(=O)CC1Nc2c3ccccc3nc(=S)n2C1=O (centres undefined) ?
MrgX1 antagonist: -5.25*; MrgX1 ag: inactive; RGS4 block: inactive; MrgX1 allo act: inactive; RGS4 act: inactive; MrgX1 ant reconf: inactive; HEK293 Ca flux: inactive; HEK293 Ca counter: inactive; HEK293 Ca cntr2: inactive

What do the screens show for `Cc1ccc(C)c(SCC(=O)Nc2oc(C)c3c(C)n[nH]c(=O)c23)c1`?
MrgX1 antagonist: inactive; MrgX1 ag: inactive; RGS4 block: inactive; MrgX1 allo act: inactive; RGS4 act: inactive

How did COCCNc1ccc(S(=O)(=O)N2CCCC2)cn1 do in these assays?
MrgX1 antagonist: -5.01*; MrgX1 ag: inactive; RGS4 block: inactive; MrgX1 allo act: inactive; RGS4 act: inactive; MrgX1 ant reconf: inactive; HEK293 Ca flux: inactive; HEK293 Ca counter: inactive; HEK293 Ca cntr2: inactive

Results for N/C(=N/OC(=O)c1ccc(Cl)cc1)c1ncc([N+](=O)[O-])s1 ?
MrgX1 antagonist: inactive; MrgX1 ag: inactive; RGS4 block: inactive; MrgX1 allo act: inactive; RGS4 act: inactive

Results for CCC(C)(C)n1nnnc1C(c1ccc(C)cc1)N1CCN(Cc2ccc3c(c2)OCO3)CC1 (centres undefined) ?
MrgX1 antagonist: -6.18*; MrgX1 ag: inactive; RGS4 block: inactive; MrgX1 allo act: inactive; RGS4 act: inactive; MrgX1 ant reconf: inactive; HEK293 Ca flux: inactive; HEK293 Ca counter: inactive; HEK293 Ca cntr2: inactive

How did Cc1ccc(C(=O)CN2C(=O)C(=O)N(Cc3ccccc3)C2=O)cc1 do in these assays?
MrgX1 antagonist: -6.39*; MrgX1 ag: inactive; RGS4 block: inactive; MrgX1 allo act: inactive; RGS4 act: inactive; MrgX1 ant reconf: 79.9%*; HEK293 Ca flux: inactive; HEK293 Ca counter: inactive; HEK293 Ca cntr2: inactive
